Legend:
Assay type in all cases: functional
Rattus norvegicus [1] = assay: Effect on level of triglyceride in (relative to untreated control) in cholesterol fed-male rats at 80 mg/kg/day
Outline: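 Compound given in diet ad libitum for eight days to groups of six male Sprague–Dawley rats on a cholic acid and cholesterol-supplemented diet. Serum triglycerides expressed as % change relative to untreated controls, with significance at p < 0.05. Gemfibrozil served as internal positive control within each study.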

Rattus norvegicus [2] = assay: Effect on level of high density lipoprotein cholesterol (relative to untreated control) in cholesterol fed-male rats at 80 mg/kg/day
Outline: (§1)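 Male Sprague–Dawley rats (groups of six) fed a cholic acid- and cholesterol-supplemented diet; compound mixed into the diet, given ad libitum for eight days. Lipoproteins were separated by ultracentrifugation, and cholesterol was measured by an enzymatic colorimetric method. Results are % change versus untreated controls, with significance at p < 0.05.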

Rattus norvegicus [3] = assay: Effect on level of apolipoprotein (Apo) AI (relative to untreated control) in cholesterol fed-male rats at 80 mg/kg/day
Outline: (§2)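 Six male Sprague–Dawley rats per group, fed a cholic acid/cholesterol-supplemented diet, received compound in the diet ad libitum for eight days. Serum Apo A–I was measured by SDS-PAGE or by rat competition ELISA and reported as % change versus untreated controls (p < 0.05). Gemfibrozil was the internal positive control in each study.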

Rattus norvegicus [4] = assay: Effect on change in body weight gain (relative to untreated control) in cholesterol fed-male rats at 80 mg/kg/day
Outline: (§3)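 Male Sprague–Dawley rats, six per group, on a cholic acid- and cholesterol-supplemented diet. Compounds were mixed into the diet and given ad libitum for eight days. Change in body weight gain is expressed as a percentage of untreated controls. Significance was set at p < 0.05 versus untreated controls.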

Rattus norvegicus [5] = assay: Effect on level of total cholesterol (relative to untreated control) in cholesterol fed-male rats at 80 mg/kg/day; outline: as §1
Rattus norvegicus [6] = assay: Effect on change in body weight gain (relative to untreated control) in cholesterol fed-male rats at 68 mg/kg/day; outline: as §3
Rattus norvegicus [7] = assay: Effect on level of apolipoprotein (Apo) AI (relative to untreated control) in cholesterol fed-male rats at 68 mg/kg/day; outline: as §2
Rattus norvegicus [8] = assay: Effect on level of total cholesterol (relative to untreated control) in cholesterol fed-male rats at 68 mg/kg/day; outline: as §1
Rattus norvegicus [9] = assay: Effect on level of high density lipoprotein cholesterol (relative to untreated control) in cholesterol fed-male rats at 68 mg/kg/day; outline: as §1
Rattus norvegicus [10] = assay: Effect on level of triglyceride in (relative to untreated control) in cholesterol fed-male rats at 68 mg/kg/day
Outline: (§4)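 Serum triglycerides were measured in groups of six male Sprague–Dawley rats on a cholic acid/cholesterol-supplemented diet. Compound was dosed in the diet, ad libitum, for eight days. Results are % change relative to untreated controls, with significance at p < 0.05.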

Rattus norvegicus [11] = assay: Effect on level of total cholesterol (relative to untreated control) in cholesterol fed-male rats at 60 mg/kg/day; outline: as §1
Rattus norvegicus [12] = assay: Effect on level of triglyceride in (relative to untreated control) in cholesterol fed-male rats at 60 mg/kg/day; outline: as §4
Rattus norvegicus [13] = assay: Effect on change in body weight gain (relative to untreated control) in cholesterol fed-male rats at 60 mg/kg/day; outline: as §3
Rattus norvegicus [14] = assay: Effect on level of apolipoprotein (Apo) AI (relative to untreated control) in cholesterol fed-male rats at 60 mg/kg/day; outline: as §2
Rattus norvegicus [15] = assay: Effect on level of high density lipoprotein cholesterol (relative to untreated control) in cholesterol fed-male rats at 60 mg/kg/day
Outline: (§5)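 Cholic acid/cholesterol-fed male Sprague–Dawley rats (n = 6 per group) were dosed via diet ad libitum for eight days. Lipoproteins were separated by ultracentrifugation and HDL cholesterol was quantified by an enzymatic colorimetric method. Values are % change relative to untreated controls, with significance at p < 0.05. Gemfibrozil was the internal positive control.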

Rattus norvegicus [16] = assay: Effect on level of triglyceride in (relative to untreated control) in cholesterol fed-male rats at 75 mg/kg/day; outline: as §4
Rattus norvegicus [17] = assay: Effect on level of high density lipoprotein cholesterol (relative to untreated control) in cholesterol fed-male rats at 75 mg/kg/day; outline: as §1
Rattus norvegicus [18] = assay: Effect on level of total cholesterol (relative to untreated control) in cholesterol fed-male rats at 75 mg/kg/day; outline: as §1
Rattus norvegicus [19] = assay: Effect on level of apolipoprotein (Apo) AI (relative to untreated control) in cholesterol fed-male rats at 75 mg/kg/day; outline: as §2
Rattus norvegicus [20] = assay: Effect on change in body weight gain (relative to untreated control) in cholesterol fed-male rats at 75 mg/kg/day; outline: as §3
Rattus norvegicus [21] = assay: Effect on level of apolipoprotein (Apo) AI (relative to untreated control) in cholesterol fed-male rats at 55 mg/kg/day; outline: as §2
Rattus norvegicus [22] = assay: Effect on level of high density lipoprotein cholesterol (relative to untreated control) in cholesterol fed-male rats at 55 mg/kg/day; outline: as §5
Rattus norvegicus [23] = assay: Effect on level of triglyceride in (relative to untreated control) in cholesterol fed-male rats at 55 mg/kg/day; outline: as §4
Rattus norvegicus [24] = assay: Effect on level of total cholesterol (relative to untreated control) in cholesterol fed-male rats at 55 mg/kg/day; outline: as §1
Rattus norvegicus [25] = assay: Effect on change in body weight gain (relative to untreated control) in cholesterol fed-male rats at 55 mg/kg/day; outline: as §3
Rattus norvegicus [26] = assay: Effect on level of apolipoprotein (Apo) AI (relative to untreated control) in cholesterol fed-male rats at 40 mg/kg/day; outline: as §2
Rattus norvegicus [27] = assay: Effect on level of triglyceride in (relative to untreated control) in cholesterol fed-male rats at 40 mg/kg/day; outline: as §4
Rattus norvegicus [28] = assay: Effect on level of total cholesterol (relative to untreated control) in cholesterol fed-male rats at 40 mg/kg/day; outline: as §1
Rattus norvegicus [29] = assay: Effect on level of high density lipoprotein cholesterol (relative to untreated control) in cholesterol fed-male rats at 40 mg/kg/day; outline: as §5
Rattus norvegicus [30] = assay: Effect on change in body weight gain (relative to untreated control) in cholesterol fed-male rats at 40 mg/kg/day; outline: as §3
Rattus norvegicus [31] = assay: Effect on level of triglyceride in (relative to untreated control) in cholesterol fed-male rats at 63 mg/kg/day; outline: as §4
Rattus norvegicus [32] = assay: Effect on level of apolipoprotein (Apo) AI (relative to untreated control) in cholesterol fed-male rats at 63 mg/kg/day; outline: as §2
Rattus norvegicus [33] = assay: Effect on change in body weight gain (relative to untreated control) in cholesterol fed-male rats at 63 mg/kg/day; outline: as §3
Rattus norvegicus [34] = assay: Effect on level of total cholesterol (relative to untreated control) in cholesterol fed-male rats at 63 mg/kg/day; outline: as §1
Rattus norvegicus [35] = assay: Effect on level of high density lipoprotein cholesterol (relative to untreated control) in cholesterol fed-male rats at 63 mg/kg/day; outline: as §1
Rattus norvegicus [36] = assay: Effect on level of high density lipoprotein cholesterol (relative to untreated control) in cholesterol fed-male rats at 66 mg/kg/day; outline: as §1
Rattus norvegicus [37] = assay: Effect on level of total cholesterol (relative to untreated control) in cholesterol fed-male rats at 66 mg/kg/day; outline: as §1
Rattus norvegicus [38] = assay: Effect on level of apolipoprotein (Apo) AI (relative to untreated control) in cholesterol fed-male rats at 66 mg/kg/day; outline: as §2
Rattus norvegicus [39] = assay: Effect on change in body weight gain (relative to untreated control) in cholesterol fed-male rats at 66 mg/kg/day; outline: as §3
Rattus norvegicus [40] = assay: Effect on level of triglyceride in (relative to untreated control) in cholesterol fed-male rats at 66 mg/kg/day; outline: as §4

Cc1ccc(Cl)cc1/N=C(\S)NC(C)(C)CO
Activity (Rattus norvegicus [1]): -15%
Activity (Rattus norvegicus [2]): 58%
Activity (Rattus norvegicus [3]): 23%
Activity (Rattus norvegicus [4]): -23%
Activity (Rattus norvegicus [5]): -13%

COc1ccc(Cl)cc1/N=C(\S)NCCO
Activity (Rattus norvegicus [1]): -27%
Activity (Rattus norvegicus [2]): 106%
Activity (Rattus norvegicus [3]): 30%
Activity (Rattus norvegicus [4]): -38%
Activity (Rattus norvegicus [5]): 66%

OCC/N=C(\S)Nc1cccc(C(F)(F)F)c1
Activity (Rattus norvegicus [6]): -76%
Activity (Rattus norvegicus [7]): 36%
Activity (Rattus norvegicus [8]): 44%
Activity (Rattus norvegicus [9]): 66%
Activity (Rattus norvegicus [10]): -15%

OCC/N=C(\S)Nc1cc(Cl)cc(Cl)c1
Activity (Rattus norvegicus [11]): 9%
Activity (Rattus norvegicus [12]): -35%
Activity (Rattus norvegicus [13]): -90%
Activity (Rattus norvegicus [14]): 48%
Activity (Rattus norvegicus [15]): 50%

Cc1ccc(Cl)cc1/N=C(\S)N(C)CCO
Activity (Rattus norvegicus [16]): -47%
Activity (Rattus norvegicus [17]): 100%
Activity (Rattus norvegicus [18]): 29%
Activity (Rattus norvegicus [19]): 40%
Activity (Rattus norvegicus [20]): -31%

Cc1ccc(Cl)cc1/N=C(\S)NCCO
Activity (Rattus norvegicus [21]): 48%
Activity (Rattus norvegicus [22]): 75%
Activity (Rattus norvegicus [23]): -53%
Activity (Rattus norvegicus [24]): 39%
Activity (Rattus norvegicus [25]): -104%

Cc1cccc(Cl)c1/N=C(\S)NCCO
Activity (Rattus norvegicus [26]): -34%
Activity (Rattus norvegicus [27]): -48%
Activity (Rattus norvegicus [28]): 8%
Activity (Rattus norvegicus [29]): 23%
Activity (Rattus norvegicus [30]): -155%

Cc1ccc(C)c(N/C(S)=N/CCO)c1
Activity (Rattus norvegicus [31]): -32%
Activity (Rattus norvegicus [32]): 0%
Activity (Rattus norvegicus [33]): -117%
Activity (Rattus norvegicus [34]): 32%
Activity (Rattus norvegicus [35]): 62%

OCC/N=C(\S)Nc1cccc(Cl)c1
Activity (Rattus norvegicus [36]): 79%
Activity (Rattus norvegicus [37]): 30%
Activity (Rattus norvegicus [38]): 43%
Activity (Rattus norvegicus [39]): -70%
Activity (Rattus norvegicus [40]): -31%

Cc1ccc(Cl)cc1N/C(S)=N/[C@H](C)CO
Activity (Rattus norvegicus [16]): -23%
Activity (Rattus norvegicus [17]): 13%
Activity (Rattus norvegicus [18]): 85%
Activity (Rattus norvegicus [19]): 6%
Activity (Rattus norvegicus [20]): -4%
